One data set deals with Sindbis virus. The data set can be described thus: Antiviral activity against Sindbis virus-induced cytopathogenicity in Vero cells. The data set is classed as functional. On the technique in general: Protection from cytopathic effect is a common read-out in antiviral testing.
For a further data set, the system named is HeLa. The data set can be described thus: Antiproliferative activity against human HeLa cells after 72 hrs by MTT assay. Format: functional, cell-based. In a few lines:
(§1)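 Monolayers grown in DMEM with 10% FBS, 2 mM L-glutamine and penicillin/streptomycin at 37 °C, 5% CO2. Seeded at 1 × 10⁴–3 × 10⁴ cells/mL on day 0. Compounds from 0.04 M DMSO stocks added at five 10-fold dilutions (10⁻⁸–10⁻⁴ M final), with matched DMSO controls, for 72 h. MTT added for 4 h, formazan dissolved in DMSO, absorbance read at 570 nm. Percentage growth calculated against time-zero and untreated OD. IC50 is 50% inhibition of proliferation.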

Data set [1] is described as follows: Antiproliferative activity against human Molt4/C8 cells. The data set is classed as functional, cell-based. The settings on record: MOLT-4. In a few lines: (§2)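 Suspension cells seeded at 50 × 10³ cells/well with a range of test compound concentrations. Cell number counted with a Coulter counter after 2 days (L1210) or 3 days (Molt4/C8, CEM). IC50 is the concentration that cuts cell growth by 50% versus untreated controls, read from plots of cell number (% of control) against concentration.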

Data set [2] is described as follows: Cytotoxicity against HEL cells. The settings on record: human. Format: cell-based. In a few lines:
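Cells seeded at 5 × 10³ cells/well and exposed to medium containing a range of test compound concentrations. After 3 days at 37 °C, cell morphology examined microscopically. Reported as minimum cytotoxic concentration (MCC), the concentration causing a microscopically detectable alteration of normal cell morphology.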

Data set [3] relates to Human alphaherpesvirus 1. The data set can be described thus: Antiviral activity against HSV1 TK- KOS ACV -induced cytopathogenicity in HEL cells. Format: functional. Conditions: Human alphaherpesvirus 1, KOS.
Another data set has as its system MCF7. The data set can be described thus: Antiproliferative activity against human MCF7 cells after 72 hrs by MTT assay. Format: functional, cell-based. Conditions: MCF7, 72 h. In a few lines: as §1
(Formazan colour is commonly taken as a measure of viable cells.)

The test system of a further data set is Punta Toro virus. The data set can be described thus: Antiviral activity against Punta Toro virus-induced cytopathogenicity in Vero cells. The data set is classed as functional.
Data set [4] relates to Human alphaherpesvirus 1. In words: Antiviral activity against HSV1 KOS-induced cytopathogenicity in HEL cells. The data set is classed as functional. The settings on record: Human alphaherpesvirus 1, KOS.
The subject of data set [5] is Vesicular stomatitis virus. The data set can be described thus: Antiviral activity against in Vesicular stomatitis virus-induced cytopathogenicity in HEL cells. Format: functional.
Data set [6] has as its system Vesicular stomatitis virus. The data set can be described thus: Antiviral activity against in Vesicular stomatitis virus- induced cytopathogenicity in HeLa cells. The data set is classed as functional.
The subject of a further data set is CCRF-CEM. The data set can be described thus: Antiproliferative activity against human CEM cells. Format: functional, cell-based. In a few lines:
as §2

In another data set the test system is SW-620. The data set can be described thus: Antiproliferative activity against human SW620 cells after 72 hrs by MTT assay. The data set is classed as functional, cell-based. The settings on record: SW-620, 72 h. A digest of the protocol: as §1
The subject of another data set is WI-38. The data set can be described thus: Antiproliferative activity against human WI38 cells after 72 hrs by MTT assay. The data set is classed as functional, cell-based. The settings on record: WI-38, 72 h. A digest of the protocol:
as §1

In another data set the test system is MIA PaCa-2. The data set can be described thus: Antiproliferative activity against human MiaPaCa2 cells after 72 hrs by MTT assay. Format: functional, cell-based. Conditions: Homo sapiens, MIA PaCa-2, 72 h; read-out: IC50. In a few lines:
as §1

The test system of a further data set is Human alphaherpesvirus 2. The data set can be described thus: Antiviral activity against HSV2 G-induced cytopathogenicity in HEL cells. Format: functional. Conditions: Human alphaherpesvirus 2, G.
The subject of a further data set is HEp-2. The data set can be described thus: Antiproliferative activity against human Hep2 cells after 72 hrs by MTT assay. Format: functional, cell-based. Conditions: HEp-2, 72 h. In a few lines: as §1
In another data set the test system is Coxsackievirus B4. In words: Antiviral activity against Coxsackie virus B4-induced cytopathogenicity in Vero cells. The data set is classed as functional. The settings on record: Enterovirus B.
Another data set has as its system L1210. In words: Antiproliferative activity against mouse L1210 cells. The data set is classed as functional, cell-based. A digest of the protocol:
as §2

Drawing on ChEMBL document CHEMBL1144557, “The novel C-5 aryl, alkenyl, and alkynyl substituted uracil derivatives of L-ascorbic acid: synthesis, cytostatic, and antiviral activity evaluations” (Bioorg Med Chem, 2007), this text covers MIC, IC50 and MCC for three molecules.

Values after ≈ are worked out from the molar mass of the structure shown.

As a reminder, the IC50 is the concentration at which inhibition is half-maximal. For `O=C1O/C(=C\Cn2cc(-c3ccco3)c(=O)[nH]c2=O)C(O)=C1O`, the MIC (against Sindbis virus; against Human alphaherpesvirus 1 [3]; against Punta Toro virus; against Human alphaherpesvirus 1 [4]; in [5]; in data set [6]) was greater than 100 µM in each case. For the same molecule, the MIC against Human alphaherpesvirus 2 and in the data set with Coxsackievirus B4 was greater than 100 µM in each case. Further, the IC50 is greater than 100 µM in the data set with HeLa; no less than 500 µM in data set [1]; greater than 100 µM with MCF7; 436 µM in the data set with CCRF-CEM; greater than 100 µM in the data set on SW-620; greater than 100 µM in the data set on WI-38. Further, the IC50 is greater than 100 µM in the data set on MIA PaCa-2, greater than 100 µM with HEp-2 and no less than 500 µM with L1210. Moreover, in [2], the MCC worked out at 100 µM.
For `O=C1O/C(=C\Cn2cc(C#Cc3ccccc3)c(=O)[nH]c2=O)C(O)=C1O`, the MIC is greater than 4 µM in the data set with Sindbis virus; greater than 4 µM with Human alphaherpesvirus 1 [3]; greater than 4 µM with Punta Toro virus; greater than 4 µM against Human alphaherpesvirus 1 [4]; 4 µM (≈ 1.41 µg/mL) in data set [5]; greater than 4 µM in data set [6]. For the same molecule, the MIC in the data set on Human alphaherpesvirus 2 was 4 µM (≈ 1.41 µg/mL); against Coxsackievirus B4 it was greater than 4 µM. Besides, the IC50 in the data set on HeLa came to 2 µM; in data set [1], 8.2 µM; in the data set on MCF7, 1 µM; in the data set with CCRF-CEM, 7.6 µM; in the data set on SW-620, 4 µM; with WI-38, 1 µM. Moreover, the figures for the concentration for half-maximal inhibition (IC50) in the data set with MIA PaCa-2, with HEp-2 and in the data set on L1210 were 3 µM, 3 µM and 8.1 µM, respectively. In data set [2], this molecule yielded an MCC of 20 µM.
For the molecule `CC(C)=CCc1cn(C/C=C2\OC(=O)C(OCc3ccccc3)=C2OCc2ccccc2)c(=O)[nH]c1=O`, the MIC was greater than 4 µM against Sindbis virus; greater than 4 µM with Human alphaherpesvirus 1 [3]; 4 µM (≈ 2 µg/mL) against Punta Toro virus; 4 µM (≈ 2 µg/mL) with Human alphaherpesvirus 1 [4]; greater than 4 µM in [5]; greater than 4 µM in data set [6]. The MIC with Human alphaherpesvirus 2 was 4 µM (≈ 2 µg/mL); with Coxsackievirus B4 it was greater than 4 µM. Also, the IC50 in the data set with HeLa amounted to 2 µM; in data set [1], 8.3 µM; in the data set with MCF7, 4 µM; in the data set on CCRF-CEM, 7.7 µM; in the data set with SW-620 it was 4 µM; in the data set with WI-38 it was 2 µM. Moreover, the IC50 worked out at 5 µM with MIA PaCa-2, 2.6 µM with HEp-2 and 8.2 µM in the data set with L1210. In data set [2], this molecule came in with an MCC of 20 µM.
